Data reported in ChEMBL document CHEMBL1154990, “Three new cytochalasins produced by an endophytic fungus in the genus Rhinocladiella” (2000).

What was measured:
[1] = Cytotoxicity against human A2780S cells after 72 hrs; assay type: functional, A2780
In short: (§1)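 Cells seeded at 2.5×10^4 cells/mL (150 μL per well) and preincubated ~24 h at 37 °C, 5% CO₂. Compounds dissolved at 1.0 mg/mL in MeOH (stock), 50 μL added, then serially diluted 4-fold for eight concentrations. After 72 h further incubation, cells fixed with HBSS–formaldehyde–water (1:1:8) for 10 min. Stained with 0.0075% crystal violet for 15 min. Concentration giving total cell kill (IC100) read.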

HCT-116 = test: Cytotoxicity against human HCT116 cells after 72 hrs; assay type: functional; in short: as §1
SW-620 = test: Cytotoxicity against human SW620 cells after 72 hrs; assay type: functional; in short: as §1

| SMILES | IC100 [1] [µg/mL] | IC100 (HCT-116) [µg/mL] | IC100 (SW-620) [µg/mL] |
| --- | --- | --- | --- |
| CC1CCC(=O)O[C@@]23C(=O)N[C@@H](Cc4ccccc4)[C@@H]2[C@H](C)[C@@]2(C)O[C@H]2[C@@H]3/C=C/CC(CO)C1=O (stereo partly specified) | 3.91 | 15.6 |  |
| CC1CCC(=O)O[C@@]23C(=O)N[C@@H](Cc4ccccc4)[C@@H]2[C@H](C)[C@@]2(C)O[C@H]2[C@@H]3/C=C/CC(C)(O)C1=O (stereo partly specified) | 15.6 | 15.6 | 62.5 |
| C[C@H]1C/C=C/[C@H]2[C@@H]3O[C@]3(C)[C@@H](C)[C@H]3[C@H](Cc4ccccc4)NC(=O)[C@]32OC(=O)O/C=C/[C@@](C)(O)C1=O [CYTOCHALASIN E] | <0.0153 | 0.244 | 0.977 |
| CC1/C=C/C(=O)O[C@@]23C(=O)N[C@@H](Cc4ccccc4)[C@@H]2[C@H](C)[C@@]2(C)O[C@H]2[C@@H]3/C=C/CC(C)C1O (stereo partly specified) | 3.91 | 3.91 | 15.6 |
